Structures are written as SMILES. In brackets after ≈: the same amount, converted by molar mass. Activity calls are given as the source filed them.

The subject of assay [1] is Escherichia coli. Description: Antimicrobial activity against Escherichia coli KD1397 containing tolC::Tn10 gyrA+ mutant by agar or broth dilution method. The format is functional. The gist of the method:
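MIC by agar or broth dilution in LB, 37°C: 10^4–10^5 CFU applied to plates or broth cultures with serial compound concentrations. Colonies counted after 2 days, or turbid growth scored after 1 day. MIC99 is the minimal concentration blocking colony formation by 99%, interpolated from log-log plots.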

Assay [2] has as its system Escherichia coli. In words: Antimicrobial activity against Escherichia coli KD1397 containing tolC::Tn10 gyrA+ mutant assessed as bactericidal activity. The format is functional. The gist of the method:
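Liquid-culture lethality: 5 × 10^6 CFU/ml aliquots exposed 20 h to a range of compound concentrations; survivors counted by dilution and plating on drug-free LB agar, overnight at 37°C. MBC taken as the concentration lowering survival by 99.9%.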

The subject of assay [3] is Escherichia coli. In words: Ratio of MBC to MIC99 in Escherichia coli KD1397 containing tolC::Tn10 gyrA+ mutant. The format is functional. In a few lines:
(§1)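 MBC (99.9% kill after 20 h in liquid at 5 × 10^6 CFU/ml, survivors plated on drug-free agar) divided by MIC99 (99% block of colony formation, agar or broth dilution with 10^4–10^5 CFU, log-log interpolation); efflux-deficient tolC strain for line 4, wild-type DM4100 for line 5.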

In assay [4] the test system is Escherichia coli. Description: Ratio of mutant prevention concentration to MIC99 for Escherichia coli KD1397 containing tolC::Tn10 gyrA+ mutant. The format is functional.
The subject of assay [5] is Escherichia coli. Description: Antimicrobial activity against wild type Escherichia coli DM4100 by agar or broth dilution method. The format is functional. The gist of the method: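 K-12 strain grown in LB at 37°C; 10^4–10^5 CFU applied to agar plates or broth with a dilution series of compound; colonies counted after 2 days or turbidity scored after 1 day. MIC99 is the concentration blocking colony formation by 99%, interpolated from log-log plots.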
A general note: In broth dilution the organism is exposed to a series of concentrations in liquid medium.

The test system of assay [6] is Escherichia coli. Description: Antimicrobial activity against wild type Escherichia coli DM4100 assessed as bactericidal activity. The format is functional. The gist of the method:
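Liquid-culture killing: E. coli at 5 × 10^6 CFU/ml exposed 20 h to a range of drug concentrations, survivors counted by dilution and plating on drug-free agar incubated overnight at 37°C; MBC taken as concentration lowering survival by 99.9%.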

The subject of assay [7] is Escherichia coli. Description: Ratio of MBC to MIC99 in wild type Escherichia coli DM4100. The format is functional. The gist of the method:
as §1

Assay [8] concerns Escherichia coli. In words: Ratio of mutant prevention concentration to MIC99 for wild type Escherichia coli DM4100. The format is functional. The gist of the method:
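Population analysis: stationary-phase DM4100 from LB spread on agar plates spanning a broad drug range; colonies counted, passaged on drug-free agar, then retested at the selecting concentration to confirm resistance. MPC is the concentration blocking colony formation from 10^10 CFU, expressed relative to MIC99.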

In assay [9] the test system is Escherichia coli. Description: Reduction quinolone resistant mutation in wild type Escherichia coli DM4100 assessed as decrease in recovery of resistant bacterial mutant colonies at 2 times MIC by agar plate assay. The format is functional, organism-based.
For assay [10], the system named is Escherichia coli. Description: Reduction quinolone resistant mutation in wild type Escherichia coli DM4100 assessed as decrease in recovery of resistant bacterial mutant colonies at 5 times MIC by agar plate assay. The format is functional, organism-based. In a few lines: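 Same agar-plate accumulation assay at 5× MIC99 with an inoculum of 10^9 CFU. Drug added to molten LB agar, incubated at 37°C, and cumulative colonies scored at daily intervals. Repeated with inocula of 8 × 10^6 to 10^10 CFU in two replicate experiments.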

The subject of assay [11] is Escherichia coli. In words: Antimicrobial activity against wild type Escherichia coli DM4100 assessed as decrease in bacterial survival at 3 times MIC by agar plate method. The format is functional, organism-based. In a few lines: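 DM4100 (10^4 to 10^8 CFU) spread on quartered agar plates with drug at three times MIC; at various times a quarter excised, washed with LB, cells pelleted (5,000 × g, 5 min), diluted onto drug-free agar at 37°C, colonies counted at 24 and 48 h. Survival relative to untreated input, corrected for resistant mutants scored on 0.02 μg/ml ciprofloxacin agar; two replicate experiments.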

For assay [12], the system named is Escherichia coli. In words: Reduction quinolone resistant mutation in wild type Escherichia coli DM4100 assessed as decrease in recovery of resistant bacterial mutant colonies by agar plate assay. The format is functional, organism-based. The gist of the method: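 Drug added to molten LB agar; 10^4–10^10 CFU of E. coli applied and incubated at 37°C for up to 2 weeks, with cumulative colonies counted daily. Day-1 colonies are taken as the preexisting-mutant baseline. Drug concentration is normalized to MIC99.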

On to `COc1c(N2CC[C@@H](CN)C2)c(F)cc2c(=O)c(C(=O)O)cn(C3CC3)c12`, for which the MIC99 (in general, the lowest concentration that inhibits either 99% of growth or 99% of the strains tested, depending on the study) against Escherichia coli [1] is 0.004 µg/mL (≈ 0.0107 µM). For the same compound, in the assay with Escherichia coli [2], the MBC (usually the smallest concentration meeting the test's criterion for killing) is 0.01 µg/mL (≈ 0.0266 µM). Also, the Ratio with Escherichia coli [3] was determined as 2.5; in the assay on Escherichia coli [4], 8.
In turn, `CCN1CCN(c2cc3c(cc2F)c(=O)c(C(=O)O)cn3C2CC2)CC1` [ENROFLOXACIN] returned an MIC99 with Escherichia coli [5] of 0.022 µg/mL (≈ 0.0612 µM). For the same compound, the MBC in the assay with Escherichia coli [6] worked out at 0.07 µg/mL (≈ 0.195 µM). Also, the Ratio was 3.2 with Escherichia coli [7] and 15 with Escherichia coli [8]. Further, the inhibition entry with Escherichia coli [9], with Escherichia coli [10] and in the assay with Escherichia coli [11] was “Active” throughout.
As to `COc1c(N2CC[C@@H](CN)C2)c(F)cc2c(=O)n(N)c(=O)n(C3CC3)c12`, the MIC99 against Escherichia coli [1] came to 0.5 µg/mL (≈ 1.38 µM). Moreover, the MBC with Escherichia coli [2] was 1 µg/mL (≈ 2.75 µM). For the same compound, the Ratio was found to be 2 in the assay on Escherichia coli [3] and 3 in the assay with Escherichia coli [4].
In the case of `CCn1cc(C(=O)O)c(=O)c2ccc(C)nc21`, the inhibition entry with Escherichia coli [12] is “Dose-dependent effect”.
Consider `CCC1CN(c2cc3c(cc2F)c(=O)c(C(=O)O)cn3C2CC2)CCN1` (configuration not stated), for which the MIC99 against Escherichia coli [5] is 0.045 µg/mL (≈ 0.125 µM). Besides, the MBC in the assay with Escherichia coli [6] came out at 0.16 µg/mL (≈ 0.445 µM). Also, the Ratio with Escherichia coli [7] is given as 3.5; in the assay with Escherichia coli [8], 10. The inhibition entry with Escherichia coli [9], in the assay with Escherichia coli [10] and in the assay with Escherichia coli [11] was “Active” in each case.
For `CCC1CN(c2c(F)cc3c(=O)c(C(=O)O)cn(C4CC4)c3c2OC)CCN1` (configuration not stated), in the assay on Escherichia coli [5], the MIC99 was determined as 0.11 µg/mL (≈ 0.282 µM). Besides, the minimal bactericidal concentration (MBC) in the assay on Escherichia coli [6] came out at 0.33 µg/mL (≈ 0.847 µM). Also, the Ratio with Escherichia coli [7] is 3; in the assay on Escherichia coli [8] it was 6. In addition, the inhibition entry with Escherichia coli [9], in the assay on Escherichia coli [10] and in the assay with Escherichia coli [11] was “Active” throughout.
Turning to `CCN1CCN(c2c(F)cc3c(=O)c(C(=O)O)cn(C4CC4)c3c2OC)CC1`, the MIC99 in the assay with Escherichia coli [5] was 0.14 µg/mL (≈ 0.36 µM). The MBC with Escherichia coli [6] was 0.27 µg/mL (≈ 0.693 µM). Further, the Ratio in the assay on Escherichia coli [7] worked out at 1.9; in the assay with Escherichia coli [8], 7. The inhibition entry with Escherichia coli [9], with Escherichia coli [10] and with Escherichia coli [11] was “Active” each time.

The values above are taken from ChEMBL document CHEMBL1212737, “Novel approach for comparing the abilities of quinolones to restrict the emergence of resistant mutants during quinolone exposure” (2010).
